What was measured:
[1] = humans, cited from earlier work
[2] = system: renal proximal tubule cells; assay type: in vivo, mouse; settings: 5 minutes (NS^TMR) or 5 or 60 minutes after iv injection
human PTHR1 = target: T1, human PTHR1 (Homo sapiens, UniProt Q03431); assay: cAMP signaling; assay type: cell-based; settings: GP-2.3 cells; for Emax (cAMP-dependent luminescence): vehicle 1.3 ± 0.1, means ±SEM of 10 experiments
T1 sequence (Q03431 27-593): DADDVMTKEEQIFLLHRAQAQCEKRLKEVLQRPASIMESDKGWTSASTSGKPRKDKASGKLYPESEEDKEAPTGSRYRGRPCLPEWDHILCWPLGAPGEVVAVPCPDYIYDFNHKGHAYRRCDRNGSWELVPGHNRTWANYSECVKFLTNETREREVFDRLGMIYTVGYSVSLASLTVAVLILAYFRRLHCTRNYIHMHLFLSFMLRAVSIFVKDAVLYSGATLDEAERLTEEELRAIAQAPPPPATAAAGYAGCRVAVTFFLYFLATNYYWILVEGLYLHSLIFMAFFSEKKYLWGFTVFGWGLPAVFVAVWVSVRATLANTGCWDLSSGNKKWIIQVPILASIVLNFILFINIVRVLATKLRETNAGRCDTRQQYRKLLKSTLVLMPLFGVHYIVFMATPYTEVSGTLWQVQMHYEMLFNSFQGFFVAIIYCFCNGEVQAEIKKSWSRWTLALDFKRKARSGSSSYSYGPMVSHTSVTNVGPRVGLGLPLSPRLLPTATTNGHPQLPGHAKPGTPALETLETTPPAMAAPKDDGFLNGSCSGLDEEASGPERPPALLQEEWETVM

[3] = system: PTHR1-expressing GP-2.3 cells; assay: Confocal microscopy of ligand internalization in GP-2.3 and GS-22A cells; assay type: cell-based, human; settings: 100 nM; for ligand localization in GP-2.3 cells: 15 minutes at 21°C, confocal TMR fluorescence; for TMR fluorescence in parental GS-22A cells (not transfected with PTHR1): confocal microscopy
Outline: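 GP-2.3 cells (HEK-293 with stable human PTHR1 and glosensor) and parental GS-22A cells (glosensor only) were grown on coverslips to ~75% confluence. Cells were exposed to TMR-ligand at 100 nM in HBB for 15 min at 21°C, or for 30 min at 4°C to block internalization. They were then rinsed thrice, fixed in 4% formalin for 5 min and mounted with DAPI. Confocal imaging used 405/559 nm excitation.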

C57BL/6J mice [4] = assay: Blood ionized calcium after iv injection in mice; assay type: in vivo, mouse; settings: iv 50 nmol/kg; for peak blood Ca^2+ increase above pre-injection (t = 0) level: n = 6 per group
C57BL/6J mice [5] = assay: Plasma Pi after iv injection in mice; assay type: in vivo, mouse; settings: iv 50 nmol/kg; for time of Pi nadir: after injection; for decline of blood phosphate (Pi) at the nadir: n = 6 per group
C57BL/6J mice [6] = assay: Blood 1,25; assay type: in vivo, mouse; settings: iv 50 nmol/kg; for blood 1,25(OH)2D relative to vehicle-injected mice: 2 hours after injection
[7] = Persistence of injected ligand in mouse blood and urine; settings: mice, iv 50 nmol/kg, 1 μL plasma in PBS, n = 6
C57BL/6J mice [8] = assay: Urinary fractional excretion of Ca and Pi after iv injection in mice; assay type: in vivo, mouse; settings: iv 50 nmol/kg, spot urine

Emax (cAMP-dependent luminescence) (human PTHR1) [cps × 10^−3]	Substance	immunostained phosphorylated PKA substrate in kidney sections [2]	ligand localization in GP-2.3 cells [3]	TMR fluorescence in parental GS-22A cells (not transfected with PTHR1) [3]	peak blood Ca^2+ increase above pre-injection (t = 0) level (C57BL/6J mice [4])	time of return of blood Ca^2+ to baseline (C57BL/6J mice [4]; post-injection) [h]	time of Pi nadir (C57BL/6J mice [5]) [h]	decline of blood phosphate (Pi) at the nadir (C57BL/6J mice [5]) [%]	blood 1,25(OH)2D relative to vehicle-injected mice (C57BL/6J mice [6])	further results
	PTH(1-34)									half-time (t1/2) of disappearance from the circulation ([1]; injected intravenously): 10 ± 0.5 min; half-time ([1]; subcutaneous injection): about 1 hour
	PTH(1-84)									serum half-time ([1]; injected subcutaneously): about 2.5 hours
	TMR-NNGEDHSQITKV [NS^TMR, reference compound]	little or no green fluorescence								
184 ± 12	[Lys^13(TMR), Cys^35]PTH(1-35) [PTH^TMR]	clear staining for pPKA substrate	located predominantly in internalized vesicles	No such TMR fluorescence was observed	~ 8%	≤ 24	1	27	about threefold	time of return of Pi to baseline (C57BL/6J mice [5]): ≤ 4 h; last time point at which plasma TMR fluorescence was detected [7]: 2 h
178 ± 14	[Lys^13(tetramethyl rhodamine {TMR}), Cys^35(PEG-20,000 Da)]PTH(1-35) [PEG-PTH^TMR]	at least comparable to that observed with the PTH^TMR ligand	located predominantly in internalized vesicles	No such TMR fluorescence was observed	~ 21%	96	2	42	about threefold	potency (EC50) relative to PTH(1-34) and PTH^TMR (human PTHR1; cAMP): about three- to fivefold weaker; time of peak blood Ca^2+ (C57BL/6J mice [4]; post-injection): 24 h; duration of effects on urinary fractional excretion of Ca and Pi (C57BL/6J mice [8]): up to 24 hours; blood 1,25(OH)2D (C57BL/6J mice [6]; 24 hours after injection): marked increases

From paper PMC5199614 (Journal of bone and mineral research : the official journal …, 2016)
